According to ChEMBL document CHEMBL1140052, “Novel insight in structure-activity relationship and bioanalysis of P-glycoprotein targeting highly potent tetrakishydroxymethyl substituted 3,9-diazatetraasteranes” (J Med Chem, 2008):
The source made the active and inactive calls. No cut-off for these calls is given here.

What was measured:
L5178Y [1] = test: Inhibition of P-glycoprotein expressed in mouse L5178Y cells measured by rhodamine 123 uptake assessed as fluorescence activity ratio relative to wild type mouse L5178 cells at 1 uM; type: cell-based
Procedure, shortened: (§1)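 Mouse T lymphoma parental L5178 and P-gp-expressing L5178Y cells at 2 × 10^6 cells/mL in serum-free McCoy's 5A medium. Compound added from DMSO stock, 10 min at rt. Rhodamine 123 then added (final 5.2 µM), 20 min at 37 °C. Two PBS washes, 1 × 10^4 cells read by flow cytometry. Ratio = subline/parental fluorescence, each corrected to its untreated control.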

L5178Y [2] = test: Inhibition of P-glycoprotein expressed in mouse L5178Y cells measured by rhodamine 123 uptake assessed as fluorescence activity ratio relative to wild type mouse L5178 cells at 10 uM; type: cell-based; procedure, shortened: as §1
Homo sapiens = species on record: Homo sapiens; test: Induction of p-glycoprotein expression in human EPG 85-257 cells after 72 hrs by Western blot analysis; type: functional, cell-based
Procedure, shortened: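 Gastric carcinoma cells seeded at 5 × 10^5 cells/well and cultured 72 h with compound. Cells washed twice, proteins extracted with Triton X-100 and denatured 10 min at 95 °C. Protein quantified by amido black at 630 nm. 20 µg run on SDS-PAGE (4% stacking/6% resolving) and blotted. Probed with C219 (1:100) and peroxidase anti-mouse IgG (1:10000), chemiluminescence read-out. Anti-actin (1:50000) as loading control.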

## OC[C@]12C3N(Cc4ccccc4)C4[C@](CO)(C5N(Cc6ccccc6)C1[C@]3(CO)[C@H](c1cccc(OCc3ccccc3)c1)[C@@]45CO)[C@H]2c1cccc(OCc2ccccc2)c1
L5178Y [1]
  Ratio: 65
L5178Y [2]
  Ratio: 125

## OC[C@]12C3N(Cc4ccccc4)C4[C@](CO)(C5N(Cc6ccccc6)C1[C@]3(CO)[C@H](c1ccc(OCc3ccccc3)cc1)[C@@]45CO)[C@H]2c1ccc(OCc2ccccc2)cc1
L5178Y [1]
  Ratio: 3.3
L5178Y [2]
  Ratio: 47

## COc1ccc([C@H]2[C@@]3(CO)C4N(Cc5ccccc5)C5[C@]2(CO)C2N(Cc6ccccc6)C3[C@]4(CO)[C@H](c3ccc(OC)cc3)[C@@]52CO)cc1
Homo sapiens
  Activity: inactive
L5178Y [1]
  Ratio: 4.3
L5178Y [2]
  Ratio: 57

## COc1ccc(CCN(C)CCCC(C#N)(c2ccc(OC)c(OC)c2)C(C)C)cc1OC (configuration not stated)
L5178Y [1]
  Ratio: 2.1
L5178Y [2]
  Ratio: 4.1

## OC[C@]12C3N(Cc4ccc(OCc5ccccc5)cc4)C4[C@](CO)(C5N(Cc6ccc(OCc7ccccc7)cc6)C1[C@]3(CO)[C@H](c1ccccc1)[C@@]45CO)[C@H]2c1ccccc1
L5178Y [1]
  Ratio: 2.3
L5178Y [2]
  Ratio: 28

## COc1ccc(CN2C3[C@]4(CO)C5N(Cc6ccc(OC)cc6)C6[C@](CO)(C2[C@@]6(CO)[C@@H](c2ccccc2)[C@@]35CO)[C@H]4c2ccccc2)cc1
L5178Y [1]
  Ratio: 3.5
L5178Y [2]
  Ratio: 13

## OC[C@]12C3N(Cc4cccc(OCc5ccccc5)c4)C4[C@](CO)(C5N(Cc6cccc(OCc7ccccc7)c6)C1[C@]3(CO)[C@@H](c1ccccc1)[C@@]45CO)[C@@H]2c1ccccc1
L5178Y [1]
  Ratio: 117
L5178Y [2]
  Ratio: 205

## OC[C@]12C3N(Cc4ccccc4)C4[C@](CO)(C5N(Cc6ccccc6)C1[C@]3(CO)[C@@H](c1ccccc1)[C@@]45CO)[C@@H]2c1ccccc1
L5178Y [1]
  Ratio: 4.1
L5178Y [2]
  Ratio: 29
